Data on 23 compounds can be found in PubChem BioAssay AID623887 (Johns Hopkins Ion Channel Center, 2012).

The IC50 is the point on the concentration scale where inhibition reaches its midpoint.

Where “and” joins values, the source holds several entries; their conditions need not be identical. Equal values may be shown once. Calls of active or inactive are those of the source.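 How the source made its calls: active means blocks the KCNK9 potassium channel at some tested concentration and gives a dose response curve; inactive means the rest.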

Potassium channel subfamily K member 9 (Homo sapiens), sequence (Q9NPC2 whole entry, looked up): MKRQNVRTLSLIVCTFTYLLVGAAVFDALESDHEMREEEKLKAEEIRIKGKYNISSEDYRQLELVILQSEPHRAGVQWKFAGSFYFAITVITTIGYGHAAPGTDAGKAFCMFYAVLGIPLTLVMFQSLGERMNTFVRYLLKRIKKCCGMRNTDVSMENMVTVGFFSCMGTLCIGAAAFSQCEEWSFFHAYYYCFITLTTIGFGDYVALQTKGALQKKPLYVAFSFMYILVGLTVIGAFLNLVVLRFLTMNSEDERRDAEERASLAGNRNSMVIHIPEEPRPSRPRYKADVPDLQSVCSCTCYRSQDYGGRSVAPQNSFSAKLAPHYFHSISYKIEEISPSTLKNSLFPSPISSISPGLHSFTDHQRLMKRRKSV

The first experiment concerns the target Potassium channel subfamily K member 9 (Homo sapiens) (UniProt Q9NPC2). In words: KCNK9 two-pore potassium channel inhibitors, SAR follow-up, cell-based, round 4 (AID 623887). The conditions noted are these: HEK293-KCNK9 thallium flux, FluxOR fluorescence. In a few lines: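 System: tetracycline-induced HEK293 cells stably expressing the KCNK9 channel / Also added: Potassium/thallium sulfate stimulus buffer (5x stock) / Doses: multi-concentration series of test compound / Incubation: 90 min dye loading, then 20 min compound preincubation at room temperature / Signal: kinetic FluxOR fluorescence of thallium influx, 110 s after stimulus / Repeats: replicates per concentration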
As for `COc1cccc(-c2nnc(SSc3nnc(-c4cccc(OC)c4)n3C(C)C3CC4CCC3C4)n2C(C)C2CC3CCC2C3)c1` (stereo not drawn), the half-maximal inhibitory concentration (IC50) is 28000 nM. Still for that read-out and setting: then `C[C@@H]([C@@H]1CC2CC[C@H]1C2)n1c(-c2ccsc2)n[nH]c1=S`, with 146 nM and 544 nM; and `CC(C1CC2CCC1C2)n1c(SCCc2cccc(O)c2)nnc1-c1ccco1` (stereo not drawn), with 1830 nM. With `COc1ccc(NC(=O)CSc2nnc(-c3ccco3)n2C(C)C2CC3CCC2C3)cc1OC` (stereo not drawn), the IC50 was 18300 nM.

Take `C[C@H]([C@@H]1CC2CC[C@H]1C2)n1c(-c2ccco2)n[nH]c1=S`: the half-inhibitory concentration (IC50) was 53 nM.

Regarding `C[C@@H]([C@@H]1CC2CC[C@H]1C2)n1c(-c2ccco2)n[nH]c1=S`, the concentration for half-maximal inhibition (IC50) was 181 nM and 128 nM. As for `COc1cccc(CCSc2nnc(-c3ccco3)n2C(C)C2CC3CCC2C3)c1` (stereo not drawn), the IC50 was 1190 nM. On to `CC(C1CC2CCC1C2)n1c(SCCc2ccccn2)nnc1-c1ccco1` (stereo not drawn), for which the IC50 is 3090 nM.

For `CC([C@@H]1CC2CC[C@H]1C2)n1c(-c2ccsc2)n[nH]c1=S` (stereo partly drawn), the IC50 is 180 nM. Still for that read-out and setting: to `COc1ccc(CSc2nnc(-c3ccco3)n2C(C)C2CC3CCC2C3)cc1OC` (stereo not drawn) belongs 547 nM; to `COc1cccc(-c2n[nH]c(=S)n2[C@H](C)[C@@H]2CC3CC[C@H]2C3)c1`, 467 nM; to `C[C@H]([C@@H]1CC2CC[C@H]1C2)n1c(-c2ccccc2F)n[nH]c1=S`, 169 nM.

As for `COc1ccc(C(=O)CCSc2nnc(-c3ccco3)n2C(C)C2CC3CCC2C3)cc1OC` (stereo not drawn), the 50% inhibitory concentration (IC50) was 663 nM. Take `CCCC(=O)C1CCN(c2ncnc3c2CN(C(=O)c2ccc(-c4ccccc4)cc2)CC3)CC1`: the half-inhibitory concentration (IC50) is 141 nM. Same read-out and setting: to `COc1cccc(-c2n[nH]c(=S)n2[C@H](C)C2CCCCC2)c1` belongs 3420 nM. Same read-out and setting: to `C[C@H](C1CCCCC1)n1c(-c2ccsc2)n[nH]c1=S` belongs 428 nM; to `CC(C1CC2CCC1C2)n1c(SCC(=O)N2CCN(C)CC2)nnc1-c1ccco1` (stereo not drawn), 28000 nM.

As to `CC(C1C[C@H]2CCC1C2)n1c(-c2ccsc2)n[nH]c1=S` (stereo partly drawn), the IC50 was 582 nM. Same read-out and setting: then `CC(C1CC2CCC1C2)n1c(-c2ccco2)nn(CCc2ccncc2)c1=S` (stereo not drawn), with 223 nM; and `C[C@H](C1CCCCC1)n1c(-c2ccccc2F)n[nH]c1=S`, with 683 nM; and `COc1ccc(CC(=O)NCc2ccccc2-c2ccccc2C(=O)NCc2ccc(F)cc2F)cc1`, with 3200 nM.

Still in this experiment, the particulars now being: HEK293-KCNK9 thallium flux, FluxOR fluorescence; at 30 µM (top of the series).
For the compound `CC(C1CCN(C)CC1)n1c(-c2ccco2)n[nH]c1=S` (stereo not drawn), the “flux ratio, lower = inhibition” value was “inactive”.

Turning to `CC(C1CC2CCC1C2)n1c(SCCN2CCOCC2)nnc1-c1ccco1` (stereo not drawn), the “flux ratio, lower = inhibition” value was “inactive”.
